Data taken from ChEMBL document CHEMBL3797069, “Betulin Derivatives Effectively Suppress Inflammation in Vitro and in Vivo” (J Nat Prod, 2016).
Active and inactive are the calls of the source. The calls are words filed in the database; no cut-off is given here.

Assays:
[1] = test system: J774; assay: Antiinflammatory activity in mouse J774 cells assessed as inhibition of LPS-induced nitric oxide production measured as remaining nitric oxide levels at 10 uM by Griess assay; type: functional
Outline: (§1)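 Confluent J774 monolayers were treated with LPS plus compound at 10 μM in fresh medium, 24 h. NO was read as accumulated nitrite in the medium by Griess reaction. n = 4, mean ± SEM versus cells cultured with LPS only.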

[2] = test system: J774; assay: Antiinflammatory activity in mouse J774 cells assessed as inhibition of LPS-induced iNOS expression measured as remaining protein levels at 10 uM after 24 hrs by Western blot analysis; type: functional
Outline: (§2)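 Murine J774 macrophages were grown 72 h to confluence in DMEM with 10% heat-inactivated FBS at 37 °C, 5% CO2. Compound was added in fresh medium with LPS for 24 h. Cells were lysed, and 20 μg protein was immunoblotted for COX-2 or iNOS with actin as the loading control, detected by chemiluminescence. n = 4, mean ± SEM versus LPS alone.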

[3] = test system: J774; assay: Antiinflammatory activity against mouse J774 cells assessed as inhibition of LPS-induced COX-2 expression measured as remaining protein levels at 10 uM after 24 hrs by Western blot analysis; type: functional; outline: as §2
[4] = test system: J774; assay: Antiinflammatory activity against mouse J774 cells assessed as inhibition of LPS-induced IL-6 production measured as remaining IL-6 levels at 10 uM after 24 hrs by ELISA; type: functional
Outline: (§3)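 J774 macrophages were grown 72 h to confluence, then exposed to LPS with compound at 10 μM in fresh medium for 24 h. IL-6 and MCP-1 in the culture medium were quantified by ELISA. n = 4, mean ± SEM relative to LPS-only cells.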

[5] = test system: J774; assay: Antiinflammatory activity against mouse J774 cells assessed as inhibition of LPS-induced MCP-1 production measured as remaining MCP-1 levels at 10 uM after 24 hrs by ELISA; type: functional; outline: as §3
[6] = test system: J774; assay: Downregulation of LPS-induced iNOS expression in mouse J774 cells at 0.3 to 10 uM after 24 hrs by Western blot analysis; type: functional, cell-based
Outline: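 Dose–response was run in LPS-activated J774 macrophages over 24 h, with iNOS protein detected by Western blot and actin as the loading control.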

[7] = test system: J774; assay: Downregulation of LPS-induced IL-6 expression in mouse J774 cells at 0.3 to 10 uM after 24 hrs by ELISA; type: functional, cell-based
Outline: (§4)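 LPS-stimulated J774 cells were incubated 24 h with compound at 0.3–10 μM. IL-6 and MCP-1 concentrations in the medium were determined by ELISA. Mean + SEM, n = 4, compared with LPS alone.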

[8] = test system: J774; assay: Downregulation of LPS-induced MCP-1 expression in mouse J774 cells at 0.3 to 10 uM after 24 hrs by ELISA; type: functional, cell-based; outline: as §4
[9] = test system: J774; assay: Downregulation of LPS-induced iNOS mRNA levels in mouse J774 cells after 6 to 24 hrs by qRT-PCR method; type: functional, cell-based
Outline: (§5)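 Activated J774 cells received compound at 10 μM alongside LPS. At 3, 6 or 24 h, total RNA was extracted and iNOS, IL-6 or MCP-1 mRNA was measured by TaqMan quantitative RT-PCR (40 cycles, 95 °C/60 °C) in duplicate. Levels came from a standard curve and were normalized to GAPDH. n = 4 versus LPS only.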

[10] = test system: J774; assay: Downregulation of LPS-induced IL-6 mRNA levels in mouse J774 cells after 6 hrs by qRT-PCR method; type: functional, cell-based; outline: as §5
[11] = test system: J774; assay: Downregulation of LPS-induced MCP-1 mRNA levels in mouse J774 cells after 3 to 6 hrs by qRT-PCR method; type: functional, cell-based; outline: as §5
[12] = test system: Mus musculus; assay: Antiinflammatory activity in C57BL/6NCrl mouse assessed as inhibition of carrageenan-induced paw edema at 10 mg/kg, ip administered 2 hrs prior to carrageenan challenge measured after 3 hrs by plethysmometry; type: functional
Outline: (§6)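 Eight-week-old male mice were dosed ip with compound (10 mg/kg), dexamethasone (2 mg/kg) or PBS-8% DMSO vehicle 2 h before carrageenan. Under medetomidine/ketamine anesthesia, 45 μL of 1.5% λ-carrageenan in saline was given intradermally into one hindpaw, with saline in the contralateral paw. Paw volume was measured by plethysmometer before and at 3 and 6 h. n = 6–12.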

[13] = test system: Mus musculus; assay: Antiinflammatory activity in C57BL/6NCrl mouse assessed as inhibition of carrageenan-induced paw edema at 10 mg/kg, ip administered 2 hrs prior to carrageenan challenge measured after 6 hrs by plethysmometry; type: functional; outline: as §6
[14] = test system: J774; assay: Antiinflammatory activity against mouse J774 cells assessed as inhibition of LPS-induced iNOS expression after 24 hrs by Western blot analysis; type: functional, cell-based; conditions: J774, 24 h
Outline: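 Murine J774 macrophages in DMEM with 10% heat-inactivated FBS, grown 72 h to confluence, then given LPS plus compound in fresh medium for 24 h. Cells washed in ice-cold PBS and lysed; 20 μg protein per lane on Western blot for iNOS, with β-actin as loading control and chemiluminescent detection. Values relative to LPS-only cells; mean ± SEM, n = 4.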

[15] = test system: J774; assay: Inhibition of LPS-induced iNOS mRNA levels in mouse J774 cells after 6 hrs by qRT-PCR method; type: functional, cell-based; outline: as §5
[16] = test system: J774; assay: Antiinflammatory activity against mouse J774 cells assessed as inhibition of LPS-induced nitric oxide production at 10 uM by Griess assay; type: functional; outline: as §1
[17] = test system: J774; assay: Antiinflammatory activity against mouse J774 cells assessed as inhibition of LPS-induced iNOS expression at 10 uM after 24 hrs by Western blot analysis; type: functional, cell-based; outline: as §2
[18] = test system: J774; assay: Antiinflammatory activity against mouse J774 cells assessed as inhibition of LPS-induced COX-2 expression at 10 uM after 24 hrs by Western blot analysis; type: functional; conditions: J774, 24 h; outline: as §2
[19] = test system: J774; assay: Antiinflammatory activity against mouse J774 cells assessed as inhibition of LPS-induced IL-6 production at 10 uM after 24 hrs by ELISA; type: functional; conditions: J774, 24 h; outline: as §3
[20] = test system: J774; assay: Antiinflammatory activity against mouse J774 cells assessed as inhibition of LPS-induced MCP-1 production at 10 uM after 24 hrs by ELISA; type: functional; conditions: J774, 24 h; outline: as §3

SMILES	Remaining nitric oxide level (% of LPS-only control) [1]	Activity [2]	Activity [3]	Remaining IL-6 level (% of LPS-only) [4]	Activity [5]	other results
C=C(C)[C@@H]1CC[C@]2(C(=O)O)CC[C@]3(C)[C@H](CC[C@@H]4[C@@]5(C)Cc6c[nH]nc6C(C)(C)[C@@H]5CC[C@]43C)[C@@H]12	53.3%	27.5%	58.2%	39.5%	28%	Activity [6]: Active; Activity [7]: Active; Activity [8]: Active; Activity [9]: Active; Activity [10]: Active; Activity [11]: Active; inhibition in vivo at 10 mg/kg [12]: 27%; inhibition in vivo at 10 mg/kg [13]: 44%
C=C(C)[C@@H]1CC[C@]2(C(=O)O)CC[C@]3(C)[C@H](CC[C@@H]4[C@@]5(C)C[C@H](O)[C@H](O)C(C)(C)[C@@H]5CC[C@]43C)[C@@H]12	71.4%	63.6%	93.4%	70.7%	68.3%	
C=C(C)[C@@H]1CC[C@]2(/C=N/O)CC[C@]3(C)[C@H](CC[C@@H]4[C@@]5(C)CC[C@H](O)C(C)(C)[C@@H]5CC[C@]43C)[C@@H]12	31.3%	6.2%	127%	98.3%	136.9%	IC50 [14]: 300 nM; inhibition [15]: inactive
C=C(C)[C@@H]1CC[C@]2(C(=O)O)CC[C@]3(C)[C@H](CC[C@@H]4[C@@]5(C)Cc6c([nH]c7ccccc67)C(C)(C)[C@@H]5CC[C@]43C)[C@@H]12	79.5%	66.6%	140.9%	108.9%	83.4%	
CC1(C)CC[C@]23CC[C@]4(C)[C@H](CC[C@@H]5[C@@]6(C)Cc7c([nH]c8ccc(F)cc78)C(C)(C)[C@@H]6CC[C@]54C)[C@H]2C1OC3	122.6%	83.9%	91.8%	99.3%	108.5%	
C=C(C)[C@@H]1CC[C@]2(C(=O)O)CC[C@]3(C)[C@H](CC[C@@H]4[C@@]5(C)CC[C@H](O)C(C)(C)[C@@H]5CC[C@]43C)[C@@H]12 [BETULINIC ACID]	69%	57.6%	96%	66.1%	98.5%	
C=C(C)[C@@H]1CC[C@]2(C(=O)O)CC[C@]3(C)[C@H](CC[C@@H]4[C@@]5(C)CC6OC(C)(C)OC6C(C)(C)[C@@H]5CC[C@]43C)[C@@H]12 (some centres undefined)	75.2%	40.7%	117.4%	131.7%	87%	
C=C(C)[C@@H]1CC[C@]2(C(N)=O)CC[C@]3(C)[C@H](CC[C@@H]4[C@@]5(C)Cc6cnoc6C(C)(C)[C@@H]5CC[C@]43C)[C@@H]12	66.5%	8.3%	105.5%	90.9%	57.6%	IC50 [14]: 300 nM; inhibition [15]: inactive
C=C(C)[C@@H]1CC[C@]2(CO)CC[C@]3(C)[C@H](CC[C@@H]4[C@@]5(C)CC[C@H](O)C(C)(C)[C@@H]5CC[C@]43C)[C@@H]12 [BETULIN]	47.9%	63.4%	175.1%	133.9%	206.5%	
C[C@@H]1C[C@H]2[C@@H]3CCC4=CC(=O)C=C[C@]4(C)[C@@]3(F)[C@@H](O)C[C@]2(C)[C@@]1(O)C(=O)CO [DEXAMETHASONE]						inhibition at 10 µM [16]: 85%; inhibition [17]: Active; inhibition at 10 µM [18]: 90%; inhibition at 10 µM [19]: 86%; inhibition at 10 µM [20]: 38%
C=C(C)[C@@H]1CC[C@]2(C=O)CC[C@]3(C)[C@H](CC[C@@H]4[C@@]5(C)Cc6cnoc6C(C)(C)[C@@H]5CC[C@]43C)[C@@H]12	113.1%	57.5%	49.6%	91.4%	102.1%	
C=C(C)[C@@H]1CC[C@]2(C(=O)O)CC[C@]3(C)[C@H](CC[C@@H]4[C@@]5(C)Cc6nccnc6C(C)(C)[C@@H]5CC[C@]43C)[C@@H]12						IC50 [14]: 300 nM; inhibition [15]: inactive
CCC(=O)OC[C@]12CC[C@]3(C(C)C)C1=C1[C@H](C[C@@H]4[C@@]5(C)CC[C@H](OC(=O)CC)C(C)(C)[C@@H]5CC[C@@]4(C)[C@]1(C)CC2)n1c(=O)n(C)c(=O)n13	55.7%	50.5%	43%	60%	80.3%	
CC1(C)CC[C@]23CC[C@]4(C)[C@H](CC[C@@H]5[C@@]6(C)Cc7c([nH]c8ccccc78)C(C)(C)[C@@H]6CC[C@]54C)[C@H]2C1OC3	96.5%	94.5%	94.8%	92.1%	96.2%	
C=C(C)[C@@H]1CC[C@]2(C(=O)O)CC[C@]3(C)[C@H](CC[C@@H]4[C@@]5(C)CCC(=O)C(C)(C)[C@@H]5CC[C@]43C)[C@@H]12 [BETUNOLIC ACID]	45.3%	38.3%	107.1%	87.1%	118%	
C=C(C)[C@@H]1CC[C@]2(C(=O)O)CC[C@]3(C)[C@H](CC[C@@H]4[C@@]5(C)Cc6c([nH]c7ccc(OC)cc67)C(C)(C)[C@@H]5CC[C@]43C)[C@@H]12	97.5%	95.1%	162.6%	123.5%	73.1%	
C=C(C)[C@@H]1CC[C@]2(C(N)=O)CC[C@]3(C)[C@H](CC[C@@H]4[C@@]5(C)Cc6nccnc6C(C)(C)[C@@H]5CC[C@]43C)[C@@H]12	111.9%	34.9%	89.9%	82.8%	79.4%	
